Source: ChEMBL document CHEMBL5344483, “Design and synthesis of novel chloropyridazine hybrids as promising anticancer agents acting by apoptosis induction and PARP-1 inhibition through a molecular hybridization strategy” (RSC Med Chem, 2024)
Active and inactive are the calls of the source. The calls are words filed in the database; no cut-off is given here.

Experiments:
HNO 97 cell line [1] = experiment: Anticancer activity against human HNO97 cells assessed as growth inhibition at 100 microg/mL by SRB assay relative to control; type: functional; settings: read-out: GI
Procedure, shortened: (§1)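 Cells seeded at 3×10^3 per well and allowed to attach for 24 h. Treated with 100 µg/mL compound for 48 h, triplicate wells, with a 1% v/v DMSO vehicle control. Fixed in 20% TCA, stained with 0.4% SRB, and OD read at 570 nm. Survival fraction is treated OD/control OD.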

FaDu [2] = experiment: Anticancer activity against human FaDu cells assessed as growth inhibition at 100 microg/mL by SRB assay relative to control; type: functional; settings: read-out: GI; procedure, shortened: as §1
MCF7 = experiment: Anticancer activity against human MCF7 cells assessed as growth inhibition at 100 microg/mL by SRB assay relative to control; type: functional; settings: read-out: GI; procedure, shortened: as §1
SK-BR-3 = experiment: Anticancer activity against human SK-BR-3 cells assessed as growth inhibition at 100 microg/mL by SRB assay relative to control; type: functional; settings: read-out: GI; procedure, shortened: as §1
MDA-MB-468 [3] = experiment: Anticancer activity against human MDA-MB-468 cells assessed as growth inhibition at 100 microg/mL by SRB assay relative to control; type: functional; settings: read-out: GI; procedure, shortened: as §1
Huh-7 = experiment: Anticancer activity against human Huh-7 cells assessed as growth inhibition at 100 microg/mL by SRB assay relative to control; type: functional; settings: read-out: GI; procedure, shortened: as §1
A-375 = experiment: Anticancer activity against human A-375 cells assessed as growth inhibition at 100 microg/mL by SRB assay relative to control; type: functional; settings: read-out: GI; procedure, shortened: as §1
HCT-116 = experiment: Anticancer activity against human HCT-116 cells assessed as growth inhibition at 100 microg/mL by SRB assay relative to control; type: functional; settings: read-out: GI; procedure, shortened: as §1
NCI-H460 = experiment: Anticancer activity against human NCI-H460 cells assessed as growth inhibition at 100 microg/mL by SRB assay relative to control; type: functional; settings: read-out: GI; procedure, shortened: as §1
A549 = experiment: Anticancer activity against human A549 cells assessed as growth inhibition at 100 microg/mL by SRB assay relative to control; type: functional; settings: read-out: GI; procedure, shortened: as §1
HeLa = experiment: Anticancer activity against human HeLa cells assessed as growth inhibition at 100 microg/mL by SRB assay relative to control; type: functional; settings: read-out: GI; procedure, shortened: as §1
[4] = Cytotoxicity against human HSF (VGS) cells assessed as growth inhibition at 100 microg/mL by SRB assay relative to control; type: toxicity, cell-based; settings: at 100 µg/mL, read-out: GI
HNO 97 cell line [5] = experiment: Cytotoxicity against human HNO97 cells by SRB assay; type: functional, cell-based
Procedure, shortened: (§2)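 Cells seeded at 3×10^3 per well and allowed to attach for 24 h. Exposed to […], 12.5, 25 and 50 µg/mL for 48 h, triplicate wells per concentration, with a 1% v/v DMSO vehicle. Fixed in 20% TCA, stained with 0.4% SRB, and OD read at 570 nm. IC50 from sigmoidal dose-response fit of survival fraction (treated/control OD).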

FaDu [6] = experiment: Cytotoxicity against human FaDu cells by SRB assay; type: functional, cell-based; procedure, shortened: as §2
MDA-MB-468 [7] = experiment: Cytotoxicity against human MDA-MB-468 cells by SRB assay; type: functional, cell-based; procedure, shortened: as §2
[8] = biological target: T1, Poly [ADP-ribose] polymerase 1 (Homo sapiens, UniProt P09874); experiment: Inhibition of human PARP-1 in MDA-MB-231 cells assessed as accumulation of cleaved PARP-1 by immunoblot analysis; type: cell-based
T1 sequence (P09874 whole entry): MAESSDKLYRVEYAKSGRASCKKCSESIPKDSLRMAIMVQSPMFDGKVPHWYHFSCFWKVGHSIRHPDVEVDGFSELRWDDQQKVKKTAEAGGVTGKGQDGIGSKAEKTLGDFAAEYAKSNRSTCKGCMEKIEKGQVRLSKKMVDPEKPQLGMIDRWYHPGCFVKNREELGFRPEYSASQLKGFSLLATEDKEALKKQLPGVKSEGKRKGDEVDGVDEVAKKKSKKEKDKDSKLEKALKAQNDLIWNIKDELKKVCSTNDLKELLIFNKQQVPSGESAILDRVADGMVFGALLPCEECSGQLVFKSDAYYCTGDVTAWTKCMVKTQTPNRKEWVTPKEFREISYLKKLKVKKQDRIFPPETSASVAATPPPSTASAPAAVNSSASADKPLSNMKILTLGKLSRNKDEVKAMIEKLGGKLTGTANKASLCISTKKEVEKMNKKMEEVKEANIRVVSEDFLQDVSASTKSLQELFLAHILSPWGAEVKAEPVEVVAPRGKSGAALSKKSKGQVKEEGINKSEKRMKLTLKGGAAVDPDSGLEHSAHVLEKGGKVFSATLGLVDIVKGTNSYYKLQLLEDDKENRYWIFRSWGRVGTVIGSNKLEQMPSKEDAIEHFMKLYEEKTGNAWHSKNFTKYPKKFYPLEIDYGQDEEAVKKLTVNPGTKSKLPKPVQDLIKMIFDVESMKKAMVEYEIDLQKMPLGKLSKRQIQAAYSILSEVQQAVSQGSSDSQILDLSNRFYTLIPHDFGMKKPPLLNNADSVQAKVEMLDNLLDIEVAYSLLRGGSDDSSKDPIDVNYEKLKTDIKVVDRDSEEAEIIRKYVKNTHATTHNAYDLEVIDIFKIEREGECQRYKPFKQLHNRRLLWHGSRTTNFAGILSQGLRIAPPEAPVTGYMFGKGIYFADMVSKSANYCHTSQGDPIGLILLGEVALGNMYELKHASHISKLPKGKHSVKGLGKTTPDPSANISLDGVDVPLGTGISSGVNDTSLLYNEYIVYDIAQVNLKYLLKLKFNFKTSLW
Procedure, shortened: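 Drug-treated cells lysed and protein measured by BCA. Lysate (30 µg) separated by SDS-PAGE and transferred to PVDF. Probed with anti-PARP1 primary antibody (1:1000), then HRP-conjugated secondary (1:10,000), with alpha-tubulin as loading probe. Detected by ECL. Blots representative of at least three independent experiments.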

MDA-MB-231 = experiment: Antiproliferative activity against human MDA-MB-231 cells assessed as reduction in cell growth by coomassie Brilliant Blue staining based analysis; type: functional
[9] = biological target: T1, Poly [ADP-ribose] polymerase 1; experiment: Inhibition of PARP1 (unknown origin) by ELISA

inhibition [8]	IC50 [9]	SMILES	inhibition of growth at 100 µg/mL (HNO 97 cell line [1])	inhibition of growth at 100 µg/mL (FaDu [2])	inhibition of growth at 100 µg/mL (MCF7)	inhibition of growth at 100 µg/mL (SK-BR-3)	inhibition of growth at 100 µg/mL (MDA-MB-468 [3])	inhibition of growth at 100 µg/mL (Huh-7)	inhibition of growth at 100 µg/mL (A-375)	inhibition of growth at 100 µg/mL (HCT-116)	inhibition of growth at 100 µg/mL (NCI-H460)	inhibition of growth at 100 µg/mL (A549)	inhibition of growth at 100 µg/mL (HeLa)	inhibition at 100 microg/mL [4]	IC50 (HNO 97 cell line [5])	IC50 (FaDu [6])	IC50 (MDA-MB-468 [7])	Activity (MDA-MB-231)
		O=C(/C=C/c1ccc(Oc2ccc(Cl)nn2)cc1)c1ccc([N+](=O)[O-])cc1	88.6%	82.7%	72.9%	74.8%	91.9%	72.1%	62.2%	55.1%	64.2%	75.1%	63.9%	65.6%	28.8 µM	60.2 µM	36.7 µM	
Active		CC(=O)Nc1ccc(C(=O)/C=C/c2ccc(Oc3ccc(Cl)nn3)cc2)cc1	85.5%	86.5%	75%	71.3%	89.7%	77.5%	71.7%	54.5%	63.3%	69.3%	62.9%	70.2%	21.6 µM	30.6 µM	81.5 µM	Active
		COc1cccc2c1C(=O)c1c(O)c3c(c(O)c1C2=O)C[C@@](O)(C(=O)CO)C[C@@H]3O[C@H]1C[C@H](N)[C@H](O)[C@H](C)O1 [DOXORUBICIN]	84.5%	84.5%	75.6%	71.1%	94%	69.6%	84%	82.9%	75.5%	66.7%	73%	52.9%	7 µM	14 µM	6.8 µM	
		O=C(/C=C/c1ccc(Oc2ccc(Cl)nn2)cc1)c1ccc(O)cc1	79.3%	85%	68.5%	68.2%	79.2%	72%	59.2%	76.4%	68.3%	73.8%	73.2%	61%	31.2 µM	122 µM	116 µM	
	1.92 µM	COc1cc(O)ccc1C(=O)/C=C/c1ccc(O)cc1																
		O=C(/C=C/c1ccc(Oc2ccc(Cl)nn2)cc1)c1ccc(OCc2ccccc2)cc1	85.5%	85.4%	71.7%	73.2%	89.8%	73.9%	67.2%	61.4%	46.9%	77.1%	68.2%	67.8%	74.5 µM	79 µM	54.2 µM	
		COc1ccc(COc2ccc(C(=O)/C=C/c3ccc(Oc4ccc(Cl)nn4)cc3)cc2)cc1	82.4%	75.5%	60.6%	60.8%	88.4%	69.3%	59.3%	44%	44.8%	72%	40.4%	53.5%	40.2 µM	95.2 µM	93 µM	
	0.002 µM	COC1CCN(C(=O)c2cc(Cc3n[nH]c(=O)c4ccccc34)ccc2F)CC1 [AZD2461]																
	25 µM	CC1(COc2ccc(/C=C3/SC(O)=NC3=O)cc2)CCCCC1																
		COc1ccc(C(=O)/C=C/c2ccc(Oc3ccc(Cl)nn3)cc2)cc1	69.1%	68.2%	62.1%	66.7%	85.6%	71.4%	52.6%	62.7%	63.1%	77%	58.4%	53.5%	54.5 µM		112 µM	
		O=C(/C=C/c1ccc(Oc2ccc(Cl)nn2)cc1)c1ccc(OCc2ccc(OC(F)(F)F)cc2)cc1	81%	84.9%	53.6%	67.4%	80.3%	66.3%	53%	39.6%	49.7%	57.8%	40.5%	49.4%	20.3 µM	83.5 µM	68.3 µM	
		O=C1NC(=O)/C(=C\c2ccc(Oc3ccc(Cl)nn3)cc2)S1	40.3%	65.2%	49.9%	63.8%	73%	52.9%	34.2%	55.8%	23.8%	57.8%	15.3%	56.9%			108 µM	
		Cc1ccc(C(=O)/C=C/c2ccc(Oc3ccc(Cl)nn3)cc2)cc1	84.8%	80.2%	72.4%	70.6%	88%	75.4%	69.1%	78.5%	72.4%	74.1%	72.4%	67.8%	15.7 µM	120 µM	74.1 µM	Active
	3 µM	O=c1[nH]nc2c3c(cccc13)Oc1ccc(CN3CCC(O)CC3)cc1-2 [E-7016]																
		O=C(/C=C/c1ccc(Oc2ccc(Cl)nn2)cc1)c1ccccc1	85.3%	80.9%	63%	70.5%	90.5%	74.8%	29.3%	39%	55.9%	66.4%	51%	52.2%	16.9 µM	17.8 µM	26.4 µM	Active
		O=C(/C=C/c1ccc(Oc2ccc(Cl)nn2)cc1)c1ccc(OCc2ccc(F)c(Cl)c2)cc1	75.6%	61.8%	47.2%	49.8%	78.2%	61.9%	39%	55%	54.6%	69.2%	36.2%	54%	30.3 µM		36.3 µM	
